Measurements collected from several papers.
Lines come from different studies, so protocols differ. pIC50, pKd, pKi: −log10 of the molar value.
ADRA2A: Alpha-2A adrenergic receptor (ADRA2A, Homo sapiens, UniProt P08913)
SLC22A11: Solute carrier family 22 member 11 (SLC22A11, Homo sapiens, UniProt Q9NSA0)
CA1: Carbonic anhydrase 1 (CA1, Homo sapiens, UniProt P00915)
Protein phosphatase methylesterase 1: Protein phosphatase methylesterase 1 (Homo sapiens, UniProt Q9Y570)

`COc1cc2c(cc1OC)CN(CCc1ccc(NC(=O)c3cccc4c(=O)c5cccc(OC)c5[nH]c34)cc1)CC2` gave a pKi of 5.86 (ADRA2A; cell-free assay).
`N#Cc1c(Cl)c(Cl)c(Cl)c(C#N)c1Cl` has a pIC50 of 5.14 (SLC22A11; transporter uptake, inhibitor).
`CC(=O)c1c(C)c2cnc(Nc3ccc(C4CCN(CCS(C)(=O)=O)CC4)cn3)nc2n(C2CCCC2)c1=O` gave a pIC50 of < 5.00 (Cytochrome P450 2C19 (CYP2C19, Homo sapiens, UniProt P33261); enzyme activity, inhibitor; human, liver microsomes).
For `CC(C)C[C@H]1C(=O)N2CCC[C@H]2[C@]2(O)O[C@](NC(=O)[C@@H]3C=C4c5cccc6[nH]c(Br)c(c56)C[C@H]4N(C)C3)(C(C)C)C(=O)N12`, the pIC50 was 5.31 (Synaptic vesicular amine transporter (SLC18A2, Homo sapiens, UniProt Q05940); transporter uptake, inhibitor).
For `O=C(Nc1ccc(C(F)(F)F)cc1)Nc1ccc2c(c1)C=CCP(=O)(O)O2`, the pKi was < 5.00 (CA1; enzyme activity, inhibitor, stopped-flow).
With `CC[C@H](C)[C@H](NC(=O)[C@H](CCCCNC(=O)CN(CCNC(=O)CN(CCNC(=O)CN(CCNC(=O)CN(CCNC(=O)[C@H](CCCNC(=N)N)NC(C)=O)C(=O)Cn1ccc(N)nc1=O)C(=O)Cn1cnc2c(=O)[nH]c(N)nc21)C(=O)Cn1cnc2c(=O)[nH]c(N)nc21)C(=O)Cn1ccc(N)nc1=O)NC(=O)[C@H](C)NC(=O)[C@H](CCCNC(=N)N)NC(=O)[C@H](CCCCN)NC(=O)[C@H](CCC(N)=O)NC(=O)[C@H](CCC(N)=O)NC(=O)[C@H](CC(N)=O)NC(=O)[C@@H](NC(=O)[C@H](CC(C)C)NC(=O)[C@H](CC(N)=O)NC(=O)[C@@H]1CCCN1C(=O)[C@H](CC(=O)O)NC(=O)[C@H](CC(C)C)NC(=O)[C@H](C)NC(=O)[C@H](CS)NC(=O)[C@H](CCCC(=O)NCCN(CC(=O)NCCN(CC(=O)NCCN(CC(=O)NCCN(CC(N)=O)C(=O)Cn1cnc2c(=O)[nH]c(N)nc21)C(=O)Cn1ccc(N)nc1=O)C(=O)Cn1ccc(N)nc1=O)C(=O)Cn1cnc2c(=O)[nH]c(N)nc21)NC(=O)[C@H](Cc1c[nH]c2ccccc12)NC(=O)[C@H](Cc1ccc(O)cc1)NC(=O)[C@H](CCCNC(=N)N)NC(=O)[C@H](CC(N)=O)NC(=O)[C@H](CCCNC(=N)N)NC(=O)[C@H](CC1CCCCC1)NC(=O)[C@H](CCC(=O)O)NC(=O)[C@H](CCCCN)NC(=O)[C@H](CO)NC(=O)[C@H](Cc1ccccc1)NC(C)=O)[C@@H](C)O)C(=O)N[C@@H](CCCNC(=N)N)C(=O)N[C@@H](CO)C(=O)N[C@H](C(=O)N[C@@H](Cc1ccc(O)cc1)C(=O)N[C@@H](CCC(=O)O)C(=O)N[C@@H](CCC(=O)O)C(N)=O)[C@@H](C)CC` the pKd was 9.24 (Receptor tyrosine-protein kinase erbB-2 (ERBB2, Homo sapiens, UniProt P04626); binding, SPR).
`O=C(Nc1ccc2c(c1)C=CCP(=O)(O)O2)c1ccc2ccccc2c1` has a pKi of < 5.00 (CA1; enzyme activity, inhibitor, stopped-flow).
The pIC50 of `O=P(Oc1ccccc1)(Oc1ccccc1)C(NCc1cncc2ccccc12)c1ccc(O)cc1` (stereo not drawn) is reported as 4.81 (Protein phosphatase methylesterase 1; enzyme activity, inhibitor; lysate).
For `NC(=S)N/N=C1/c2ccccc2[C@@H]2[C@H]1[C@@H](c1ccoc1)[C@H](C(=O)c1ccco1)[C@H]2c1ccoc1`, the pIC50 was 6.13 (Carbonic anhydrase 2 (CA2, Homo sapiens, UniProt P00918); enzyme activity, inhibitor, absorbance).
`O=C(Nc1cccc(F)c1)Nc1ccc2c(c1)C=CCP(=O)(O)O2` gave a pKi of < 5.00 (CA1; enzyme activity, inhibitor, stopped-flow).
For `C[CH2][Hg][S]c1ccccc1C(=O)[O-].[Na+]`, the pIC50 was 5.30 (SLC22A11; transporter uptake, inhibitor).
The pKi of `O=C(Nc1ccc2c(c1)C=CCP(=O)(O)O2)Nc1ccccc1Br` is reported as < 5.00 (CA1; enzyme activity, inhibitor, stopped-flow).
The pIC50 of `CCOC(=O)c1ccc(OC(=O)CCCCCN=C(N)N)cc1` is reported as 5.70 (Tryptase gamma (Homo sapiens, UniProt Q9NRR2); enzyme activity, inhibitor).
With `O=C(CP(=O)(Oc1ccccc1)Oc1ccccc1)N/N=C/c1ccncc1Br` the pIC50 was 5.15 (Protein phosphatase methylesterase 1; enzyme activity, inhibitor; lysate).
The pKi of `CCCCC1CNC2CCc3ccc(OC)cc3C12` (racemic) is reported as 6.59 (ADRA2A; ligand displacement, radioligand).
